Published values collected from several papers.
Target: Dual specificity tyrosine-phosphorylation-regulated kinase 3 (DYRK3, Homo sapiens, UniProt O43781)

| SMILES | read-out | mode | method | concentration | endpoint | value |
| --- | --- | --- | --- | --- | --- | --- |
| N#CCCc1ccc2c(c1)-c1[nH]c3ccc([N+](=O)[O-])cc3c1CC(=O)N2 | cell-free assay | – | – | 0.5 µM | remaining signal | 97.6% |
| O=C(O)c1ccc2c(c1)nc(NCCc1cccc(F)c1)c1ncncc12 | enzyme activity | inhibitor | radiometric | 1 µM | remaining activity | 17% |
| Cn1cnc(Br)c1C1=CN(c2ncnc3[nH]cnc23)CCS1 | enzyme activity | inhibitor | radiometric | 50 nM | inhibition | 49.8% |
| COc1cc(-c2cc(-c3ccc(N4CCNCC4)cc3)cnc2C)cc(OC)c1OC | enzyme activity | inhibitor | – | 0.1 µM | inhibition | 1% |
| Nc1nc(Nc2ccccc2)sc1C(=O)c1c(F)cccc1F | enzyme activity | inhibitor | – | 10 µM | remaining activity | 83% |
| COc1cc2ncnc(Nc3ccc(Oc4ccccc4)c(C)c3C)c2cc1OC | enzyme activity | inhibitor | – | 1 µM | inhibition | -3% |
| O=C1Nc2ccc(Cl)cc2C1=Cc1cc(Cl)c(O)c(Cl)c1 | cell-free assay | – | – | 0.5 µM | remaining signal | 91.8% |
| O=C(O)c1ccc2c(c1)nc(Nc1cccc(F)c1)c1ncncc12 | enzyme activity | inhibitor | radiometric | 1 µM | remaining activity | 9% |
| CN(c1ncccc1CNc1nc(Nc2ccc3c(c2)CC(=O)N3)ncc1C(F)(F)F)S(C)(=O)=O | enzyme activity | inhibitor | – | 1 µM | inhibition | 66.8% |
| CC/C(=N\NC(=O)NCc1cccc(O)c1)c1ccc(O)c(C)c1O | enzyme activity | inhibitor | – | 0.1 µM | inhibition | 1.6% |
| O=C(O)c1ccc2c(c1)nc(NCCc1cccc(Cl)c1)c1ncncc12 | enzyme activity | inhibitor | radiometric | 1 µM | remaining activity | 37% |
| Cn1cncc1C1=CN(c2ncnc3[nH]cnc23)CCS1 | enzyme activity | inhibitor | radiometric | 2 µM | inhibition | 90.9% |
| O=C(O)c1ccc2c(c1)nc(NCCc1cccc(F)c1)c1ccncc12 | enzyme activity | inhibitor | radiometric | 1 µM | remaining activity | 7% |
| Oc1cccc(-c2nc(N3CCOCC3)c3oc4ncccc4c3n2)c1 | enzyme activity | inhibitor | – | 10 µM | remaining activity | 64% |
